Data on 3 compounds can be found in PubChem BioAssay AID1746 (Sanford-Burnham Center for Chemical Genomics, 2009).

The assay deals with Primary human hepatocytes, TRAIL cytotoxicity, ATPlite, 24 h. Nature of the assay: TRAIL plus compound toxicity in normal liver cells, confirmation, cytotoxicity control for TRAIL sensitizer project, cell-based, primary human hepatocytes, ATPlite luminescence, 24 h (AID 1746). The note with it: for cytotoxicity with TRAIL: at 5 µM (top of the series); for cytotoxicity: stronger effect = higher value. In outline:
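Material – primary human hepatocytes · Probe or stimulus – TRAIL, 1000 ng/mL final · Doses – compound 1.25–5 µM final · Incubation – 4 h compound pretreatment, then 24 h TRAIL exposure, 37 °C · Detection – ATPlite luminescence · Measure – percent cytotoxicity, sodium azide background signal subtracted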
A general note: ATP-based viability assays read luminescence as a measure of living cells.

[1] abbreviates: compound alone without TRAIL, at 5 µM.
The mark [2] stands for this setting: measured here: TRAIL alone reference, dose or concentration not given here.

Turning to `CCSc1nc(-c2ccccc2)nc(C(Cl)Cl)n1`, the cytotoxicity with TRAIL is 73%. The cytotoxicity under setting [1] came out at 47%. Moreover, the cytotoxicity under setting [2] was determined as 0%.

`CSc1nc(-c2ccccc2)nc(C(Cl)Cl)n1`: the cytotoxicity with TRAIL is 68%. Further, the cytotoxicity under setting [1] was 22%. For the same compound, the cytotoxicity under setting [2] came to 0%.

Consider `CSc1nc(-c2ccc(C)cc2)nc(C(Cl)Cl)n1`, for which the cytotoxicity with TRAIL is 67%. The cytotoxicity under setting [1] is 9%. Also, under setting [2], the cytotoxicity was 0%.
